# A selection: hits, their analogues and other compounds. The true share with any hit is near 1.7%.
# ARNT TACC3 PPI = disruptors of ARNT/TACC3 protein interaction, primary screen, biochemical, AlphaScreen, single concentration; Transforming acidic coiled-coil-containing protein 3 (Homo sapiens), Q9Y6A5; AlphaScreen His-ARNT PAS-B/GST-TACC3 binding, luminescence; TACC3 fragment carries E629A point mutation; inhibition, % at 9.99 µM; actives 0.66% (n = 390,000); AID 623870, 2012;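 active = mean inhibition of replicates at least 50% and at least half of replicates each reaching 50%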
# F508del corr = F508del CFTR correction, initial screen, CFBE line, single point; activity (quench increase), % at 7.58 µM; actives 0.36% (n = 350,000); CFBE cells, YFP halide quenching; stimulated with forskolin plus potentiator P3; % fluorescence drop versus neutral controls;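 active = mean added fluorescence quench of at least 8% versus neutral control, with both replicates also reaching 8%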;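 also: cells transiently co-express mutant CFTR-F508del with the halide-sensitive YFP; corrector assay measuring rescue of mutant channel to the surface after 24 h compound exposure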
# CAL PDZ FP-1 = CAL PDZ peptide-binding inhibitors, primary screen, biochemical, fluorescence polarization, Cer-tagged CAL PDZ, HTS. actives 0.02% (n = 330,000). inhibition, % at 20 µM. purified CAL PDZ, TMR-peptide fluorescence polarization, 1 h. Golgi-associated PDZ and coiled-coil motif-containing protein (Homo sapiens), Q9HD26. AID 504414, 2011;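 active = highest replicate inhibition of at least 40%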
#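 Read-out basis: mP drop reported as inhibition | Assay system: Tagged CAL PDZ protein CerCALP, purified | Benchmarks: Unlabelled peptide for full inhibition, DMSO wells as neutral | Schedule: 1 h incubation at room temperature before polarization reading | Buffer or medium: Sodium phosphate/NaCl buffer pH 7.4 with TCEP, IgG, Thesit | Doses: Single point, 20 µM | Measured by: Fluorescence polarization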
# PGC1a acetyl inh = inhibitors of PGC1a acetylation signal, primary screen, cell-based, U2OS, AlphaScreen, inhibitor mode. inhibition, % at 15.6 µM. actives 0.17% (n = 350,000). AlphaScreen anti-acetyl-lysine; with virally co-expressed GCN5 acetyltransferase;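 active = every replicate shows inhibition of at least 40%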
# CAL PDZ FP-2 = untagged CAL PDZ binding inhibitors, primary screen, biochemical, fluorescence polarization, HTS | purified CAL PDZ, TMR-peptide fluorescence polarization, 1 h | Golgi-associated PDZ and coiled-coil motif-containing protein (Homo sapiens), Q9HD26 | actives 0.92% (n = 300,000) | inhibition, % at 24.9 µM | AID 602252, 2012;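 active = mean inhibition of at least 30% with at least half of replicates also reaching 30%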
# miR122 inh = miR-122 Renilla sensor signal increase in Huh7, primary screen, miR-122 inhibitor project, cell-based, single point, plate reader; Huh7 miR-122 Renilla luciferase sensor, 48 h; neutral wells = 0, positive control = 100; activation (reporter increase), % at 12.5 µM; actives 0.3% (n = 340,000);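 active = mean replicate activation score at least 90 and every replicate individually at or above 90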;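 also: higher luciferase means less miR-122 activity so hits act as miR-122 inhibitors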
# Numbers stand for hits; - = inactive; . = no result given; + = active, no number.
SMILES,ARNT TACC3 PPI,F508del corr,CAL PDZ FP-1,PGC1a acetyl inh,CAL PDZ FP-2,miR122 inh
Cc1ccccc1N1CC(O)(c2cccs2)[N+]2=C1CCCC2 (stereo unspecified),-,.,-,-,87,.
O=C(c1cccc(C(F)(F)F)c1)C1CCCN(C(=O)CCn2cnnn2)C1 (stereo unspecified),-,-,-,-,52,-
C[C@H](O)C#Cc1ccc2c(c1)O[C@H](CN(C)C(=O)Cc1ccccn1)[C@@H](C)CN([C@H](C)CO)S2(=O)=O,-,-,.,-,.,-
C[C@@H]1CN([C@H](C)CO)C(=O)c2cccc(NC(=O)Nc3ccccc3)c2O[C@H]1CN(C)C(=O)NC1CCCCC1,-,-,.,-,.,-
CCOC(=O)C1CCCCN1C(=O)c1cc2ccc(OC)cc2c2cc(OC)c(OC)cc12 (stereo unspecified),-,-,-,-,-,109.5
COc1ccc(CSc2nnc(NC(C)=O)s2)cc1[N+](=O)[O-],-,-,-,.,-,.
CO[C@H]1CN(C)C(=O)c2ccc(NS(C)(=O)=O)cc2OC[C@H](C)N(C(=O)C2CCC2)C[C@@H]1C,-,-,.,.,.,-
C[C@H]1CCCCO[C@H](CN(C)C(=O)Nc2ccccc2)[C@@H](C)CN([C@@H](C)CO)C(=O)c2cc(NC(=O)C3CCCCC3)ccc2O1,-,-,.,-,.,-
C[C@@H]1CCCCO[C@H](CN(C)CC2CC2)[C@@H](C)CN([C@H](C)CO)C(=O)c2cc(NC(=O)Nc3ccccc3)ccc2O1,-,-,.,-,.,-
Cc1ccc(Nc2nc(-c3c(C)nc4ncccn34)cs2)cc1,-,.,-,-,.,-
COc1cccc(Nc2nc(-c3sc(NC(=O)c4ccccc4)nc3C)cs2)c1,-,9.1,-,-,-,-
C[C@@H]1CN([C@@H](C)CO)C(=O)Cc2cc(NS(C)(=O)=O)ccc2O[C@@H]1CN(C)Cc1ccccc1,-,-,.,-,.,-
C[C@H]1CCCCO[C@@H](CN(C)Cc2ccc(C(F)(F)F)cc2)[C@@H](C)CN([C@@H](C)CO)C(=O)c2cc(NC(=O)Cc3ccccc3)ccc2O1,-,-,.,-,.,-
COc1ccccc1-c1cn(CC[C@H]2CC[C@H](NC(=O)CCN3CCCCC3)[C@@H](CO)O2)nn1,-,-,.,-,.,.
CC(C)NC(=O)Nc1ccc2c(c1)CC(=O)N([C@@H](C)CO)C[C@@H](C)[C@@H](CN(C)C(=O)Nc1ccccc1)O2,-,-,.,-,.,-
COc1ccc(S(=O)(=O)Nc2ccc3c(c2)C(=O)N([C@@H](C)CO)C[C@H](C)[C@@H](CN(C)C(=O)NC(C)C)OCCCC[C@@H](C)O3)cc1,-,-,.,-,.,-
COc1ccccc1-c1nnc(NC(=O)c2ccc(S(=O)(=O)N3CCOCC3)cc2)o1,46.1,-,-,.,-,-
CC(=O)Nc1ccc(Nc2nnc(-c3ccc(C)c(S(N)(=O)=O)c3)c3ccccc23)cc1,-,-,-,.,-,.
COc1n[nH]c(C(=O)Nc2nc3ccccc3s2)c1[N+](=O)[O-],-,-,-,.,66,.
COc1ccc(NC(=O)Nc2cccc3c2O[C@@H](CN(C)CC2CC2)[C@H](C)CN([C@@H](C)CO)C3=O)cc1,-,-,.,-,.,-
CC(Sc1nc2ccccc2s1)C(=O)NCc1ccc2c(c1)OCO2 (stereo unspecified),-,.,-,.,-,-
Cc1cccc(COc2ccccc2C(=O)NC2CCC(O)CC2)c1 (stereo unspecified),-,8.2,-,.,-,.
O=C(Nc1ccccc1C(=O)NCCCn1ccnc1)c1ccccc1,-,-,-,-,-,-
COc1ccccc1NC(=O)Nc1ccnn1Cc1cccs1,-,.,-,-,57,-
C=CCc1ccc(OCCCOc2ccc(C)cc2OC)c(OC)c1,-,.,-,-,-,-
SMILES,ARNT TACC3 PPI,F508del corr,CAL PDZ FP-1,PGC1a acetyl inh,CAL PDZ FP-2,miR122 inh
CCOc1ccc(C(=O)N[C@H](C(=O)Nc2cccc(S(=O)(=O)N3CCOCC3)c2)C(C)C)cc1,-,-,-,.,-,.
c1ccc(-c2nc(N3CCOCC3)c3ccccc3n2)nc1,.,.,-,-,-,-
Cc1ccc2c(CN3CCCc4ccccc43)cc(=O)oc2c1C,-,.,.,-,49,147
COc1ccccc1S(=O)(=O)N[C@@H]1CC[C@H](CCNC(=O)C2CC2)O[C@@H]1CO,-,-,.,-,.,.
O=C(N[C@H]1CC[C@H](CCn2cc(Cc3ccccc3)nn2)O[C@@H]1CO)c1ccccn1,-,-,.,-,.,.
C=CCN(CC=C)S(=O)(=O)c1ccc2nc(NC(=O)C(C)C)sc2c1,-,.,-,-,-,122
COc1ccc(NC(=S)NCCCn2ccnc2)cc1,+,.,-,-,-,-
C[C@@H]1CCCCO[C@H](CN(C)C(=O)Nc2ccc(F)cc2)[C@@H](C)CN([C@H](C)CO)C(=O)c2cc(NC(=O)Nc3ccc(F)cc3)ccc2O1,-,-,.,-,.,-
Cc1noc(C)c1S(=O)(=O)Nc1cccc2c1O[C@H](CN(C)C(=O)Nc1ccccc1)[C@H](C)CN([C@H](C)CO)C2=O,-,-,.,-,.,-
COc1ccc(CN2[C@H](CO)[C@H]3c4ccccc4N(C(=O)CC(F)(F)F)C[C@H]32)cc1,-,-,.,-,.,-
O=C(NCc1cccs1)c1ccncc1,-,.,-,-,74,-
O=C(/C=C/c1ccco1)Nc1nc(-c2ccccn2)cs1,65,-,-,.,-,.
O=C(COc1ccccc1F)c1ccc(O)cc1O,-,.,-,.,-,218
COc1cc(C(=O)NCC2CCCCC2)cc(OC)c1OC,-,-,-,.,65,.
COC(=O)[C@H](CC(C)C)NC(=O)NCCC1=CCCCC1,-,-,-,.,76,.
c1csc(CNc2ncnc3ccc(-c4ccoc4)cc23)c1,-,-,-,50.4,-,-
C[C@@H]1CN([C@@H](C)CO)C(=O)c2cc(NS(=O)(=O)c3ccc(F)cc3)ccc2O[C@H]1CN(C)Cc1ccc(C(F)(F)F)cc1,.,-,.,-,.,-
COc1ccc(OC)c(-c2csc(NC(=O)Cc3ccccc3F)n2)c1,-,-,-,-,-,117
CC(C)CCNC(=O)c1ccccc1NC(=O)C1=CSCCO1,-,-,-,-,-,-
C[C@H](CO)N1C[C@H](C)[C@H](CN(C)Cc2ccncc2)Oc2ccc(NS(C)(=O)=O)cc2C1=O,-,-,.,-,.,-
CCOc1cc(N2CCOCC2)c(OCC)cc1NC(=O)COC(=O)c1ccc([N+](=O)[O-])o1,-,-,-,-,92,-
C[C@@H]1CN([C@H](C)CO)C(=O)c2cc(NS(C)(=O)=O)ccc2O[C@H]1CN(C)Cc1ccc(C(F)(F)F)cc1,-,-,.,-,.,-

# Compound activity from PubChem BioAssay.
